Columns and labels:
[1] = tested on: HEK293; assay: Antiproliferative activity against human HEK293 cells after 48 hrs by CCK-8 assay; details: HEK293, 48 h
[2] = biological target: T1, DNA topoisomerase 1 (Homo sapiens) (UniProt P11387); assay: (§1) Inhibition of recombinant human topoisomerase 1-mediated DNA relaxation expressed in Saccharomyces cerevisiae TopI null strain RS190 at 80 uM using negatively supercoiled pUC18 as substrate pretreated with enzyme for 15 mins followed by substrate addition measured after 1 min by agarose gel electrophoresis
T1 sequence (whole entry): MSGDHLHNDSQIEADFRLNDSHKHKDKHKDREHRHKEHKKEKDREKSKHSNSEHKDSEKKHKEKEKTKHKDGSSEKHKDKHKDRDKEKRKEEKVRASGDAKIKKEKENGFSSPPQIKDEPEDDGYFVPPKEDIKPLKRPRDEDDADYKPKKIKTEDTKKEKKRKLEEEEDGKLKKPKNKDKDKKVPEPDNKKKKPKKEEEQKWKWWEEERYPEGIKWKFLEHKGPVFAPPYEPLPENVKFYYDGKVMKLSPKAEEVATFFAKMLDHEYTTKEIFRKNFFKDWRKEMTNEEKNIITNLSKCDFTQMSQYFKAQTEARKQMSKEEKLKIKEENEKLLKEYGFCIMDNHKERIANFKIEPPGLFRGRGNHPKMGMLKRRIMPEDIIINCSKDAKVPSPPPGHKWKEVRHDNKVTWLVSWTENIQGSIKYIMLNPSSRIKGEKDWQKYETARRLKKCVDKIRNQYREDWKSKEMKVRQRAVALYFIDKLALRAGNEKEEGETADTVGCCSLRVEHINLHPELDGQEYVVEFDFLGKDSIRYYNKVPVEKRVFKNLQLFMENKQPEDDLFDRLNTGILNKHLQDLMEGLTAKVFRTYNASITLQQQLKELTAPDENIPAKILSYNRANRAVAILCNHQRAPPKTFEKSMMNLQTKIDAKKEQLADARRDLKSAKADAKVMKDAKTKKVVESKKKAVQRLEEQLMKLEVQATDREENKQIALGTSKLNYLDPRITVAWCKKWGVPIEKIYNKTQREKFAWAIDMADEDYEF
Procedure, shortened: (§2)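 Human TopI was expressed from pHT143 (GAL promoter) in yeast RS190 and affinity-purified. Reactions used 110 ng/µL TopI and 0.5 µg supercoiled pUC18 in 20 µl buffer (20 mM Tris–HCl, 0.1 mM Na2EDTA, 10 mM MgCl2, 50 µg/mL acetylated BSA, 150 mM KCl, pH 7.5). Drug was mixed with enzyme before DNA was added, and reactions were stopped with SDS. Products were resolved on 1% agarose in TBE and stained with gel red.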

[3] = biological target: T1, DNA topoisomerase 1 (Homo sapiens); assay: as §1, with “15 secs” for “1 min”; procedure, shortened: as §2
[4] = tested on: A549; assay: Antiproliferative activity against human A549 cells after 48 hrs by CCK-8 assay; assay type: functional, cell-based; details: A549, 48 h
Procedure, shortened: (§3)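 Cells seeded at 2-4 x 10^3 per well and grown overnight in 0.1 mL medium with 10% FBS at 37 °C under 5% CO2. Drugs were added on day 2 and cells incubated 48 h. CCK-8 was then added for 2 h at 37 °C and absorbance read at 450 nm. IC50 values were reported.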

[5] = tested on: MRC5; assay: Antiproliferative activity against human MRC5 cells after 48 hrs by CCK-8 assay; assay type: cell-based; details: MRC5, 48 h; procedure, shortened: as §3
[6] = biological target: T1, DNA topoisomerase 1 (Homo sapiens); assay: as §1, with “3 mins” for “1 min”; procedure, shortened: as §2
[7] = tested on: SK-OV-3; assay: Antiproliferative activity against human SKOV3 cells after 48 hrs by CCK-8 assay; assay type: functional, cell-based; details: SK-OV-3, 48 h; procedure, shortened: as §3
[8] = biological target: T1, DNA topoisomerase 1 (Homo sapiens); assay: as §1, with “40” for “80”, “3 mins” for “1 min”; procedure, shortened: as §2
[9] = biological target: T1, DNA topoisomerase 1 (Homo sapiens); assay: as §1, with “60” for “80”, “3 mins” for “1 min”; procedure, shortened: as §2
[10] = biological target: T1, DNA topoisomerase 1 (Homo sapiens); assay: as §1, with “20” for “80”, “3 mins” for “1 min”; procedure, shortened: as §2
[11] = biological target: T1, DNA topoisomerase 1 (Homo sapiens); assay: as §1, with “10” for “80”, “3 mins” for “1 min”; procedure, shortened: as §2

SMILES | inhibition [2] | inhibition [3] | IC50 [4] | inhibition [6] | IC50 [7] | inhibition [8] | inhibition [9] | inhibition [10] | inhibition [11] | IC50 [1] | IC50 [5]
c1ccc([C@H]2C[C@@H](c3ccccc3)Nc3c2cccc3P(c2ccccc2)c2ccccc2)cc1 | 85% | 85% | 0.6 µM | 85% | > 50 µM | 0% | 0% | 0% | 0% | > 50 µM | > 50 µM
O=P(c1ccccc1)(c1ccccc1)c1cccc2c(-c3ccccc3)cc(-c3ccccc3)nc12 | 57% | 57% | 1.21 µM | 8% | 14.5 µM |  |  |  |  | 13.8 µM | > 50 µM
O=P(c1ccccc1)(c1ccccc1)c1cccc2c(-c3ccccc3)cc(-c3ccccn3)nc12 | 52% | 58% | 2.93 µM | 11% | 17.3 µM |  |  |  |  | 12 µM | > 50 µM
Fc1ccc([C@H]2C[C@@H](c3ccc(F)cc3)Nc3c2cccc3P(=S)(c2ccccc2)c2ccccc2)cc1 | 84% | 85% | 0.03 µM | 75% | > 50 µM | 17% | 19% | 17% | 17% | > 50 µM | > 50 µM
COc1ccccc1-c1cc(-c2ccccc2)c2cccc(P(=O)(c3ccccc3)c3ccccc3)c2n1 | 83% | 90% | 3.11 µM | 63% | 13.1 µM |  |  |  |  | 24.1 µM | > 50 µM
O=P(c1ccccc1)(c1ccccc1)c1cccc2c1N[C@H](c1ccccc1)C[C@@H]2c1ccccc1 | 50% | 52% | 1.72 µM | 21% | > 50 µM |  |  |  |  | > 50 µM | > 50 µM
FC(F)(F)c1ccc([C@@H]2C[C@H](c3ccccc3)c3cccc(P(=S)(c4ccccc4)c4ccccc4)c3N2)cc1 | 17% | 20% | 0.22 µM | 17% | > 50 µM |  |  |  |  | > 50 µM | > 50 µM
S=P(c1ccccc1)(c1ccccc1)c1cccc2c(-c3ccccc3)cc(-c3ccccc3)nc12 | 60% | 75% | > 50 µM | 24% | > 50 µM |  |  |  |  | > 50 µM | > 50 µM
Fc1ccc([C@@H]2C[C@H](c3ccccc3)c3cccc(P(=S)(c4ccccc4)c4ccccc4)c3N2)cc1F | 50% | 57% | 0.08 µM | 49% | > 50 µM |  |  |  |  | > 50 µM | > 50 µM
COc1ccccc1[C@@H]1C[C@H](c2ccccc2)c2cccc(P(=O)(c3ccccc3)c3ccccc3)c2N1 |  |  | 0.21 µM |  | > 50 µM |  |  |  |  | 16.3 µM | > 50 µM
O=P(c1ccccc1)(c1ccccc1)c1cccc2c(-c3ccccc3)cc(-c3ccc(C(F)(F)F)cc3)nc12 | 28% | 31% | 1.03 µM | 28% | 15.2 µM |  |  |  |  | 19.4 µM | > 50 µM
Fc1ccc(-c2cc(-c3ccc(F)cc3)c3cccc(P(=S)(c4ccccc4)c4ccccc4)c3n2)cc1 |  |  | > 50 µM |  | > 50 µM |  |  |  |  | > 50 µM | > 50 µM
O=P(c1ccccc1)(c1ccccc1)c1cccc2c1N[C@H](c1ccc(C(F)(F)F)cc1)C[C@@H]2c1ccccc1 | 56% | 61% | 0.5 µM | 16% | > 50 µM |  |  |  |  | 28 µM | > 50 µM
Cc1ccc(-c2cc(-c3ccccc3)nc3c(P(=O)(c4ccccc4)c4ccccc4)cccc23)cc1 | 7% | 7% | 7.65 µM | 5% | 17.4 µM |  |  |  |  | 8.97 µM | > 50 µM
O=P(c1ccccc1)(c1ccccc1)c1cccc2c1N[C@H](c1ccc(F)cc1)C[C@@H]2c1ccccc1 | 50% | 55% | 2.69 µM | 16% | 24.1 µM |  |  |  |  | 26.5 µM | > 50 µM
O=P(c1ccccc1)(c1ccccc1)c1cccc2c(-c3ccccc3)cc(-c3cccc4ccccc34)nc12 | 87% | 89% | 6.32 µM | 65% | > 50 µM |  |  |  |  | 54.4 µM | > 50 µM

Continued by falling IC50 [4], values first:

inhibition [2] | inhibition [3] | IC50 [4] | inhibition [6] | IC50 [7] | inhibition [8] | inhibition [9] | inhibition [10] | inhibition [11] | SMILES | IC50 [1] | IC50 [5]
61% | 61% | 16.2 µM | 59% | > 50 µM |  |  |  |  | FC(F)(F)c1ccc([C@@H]2C[C@H](c3ccccc3)c3cccc(P(c4ccccc4)c4ccccc4)c3N2)cc1 | > 50 µM | > 50 µM
50% | 50% | 3.82 µM | 13% | 6.77 µM |  |  |  |  | O=P(c1ccccc1)(c1ccccc1)c1cccc2c(-c3ccc(F)cc3)cc(-c3ccc(F)cc3)nc12 | 12.5 µM | > 50 µM
63% | 63% | 3.57 µM | 45% | > 50 µM |  |  |  |  | O=P(c1ccccc1)(c1ccccc1)c1cccc2c1N[C@H](c1cccc3ccccc13)C[C@@H]2c1ccccc1 | > 50 µM | > 50 µM
52% | 52% | 2.48 µM | 52% | > 50 µM |  |  |  |  | COc1ccc([C@@H]2C[C@H](c3ccc(C)cc3)c3cccc(P(c4ccccc4)c4ccccc4)c3N2)cc1 | > 50 µM | > 50 µM
28% | 28% | 2.26 µM | 25% | 8.16 µM |  |  |  |  | O=P(c1ccccc1)(c1ccccc1)c1cccc2c(-c3ccccc3)cc(-c3ccc(F)cc3)nc12 | 17.2 µM | > 50 µM
25% | 28% | 1.2 µM | 12% | > 50 µM |  |  |  |  | Cc1ccc([C@H]2C[C@@H](c3ccccc3)Nc3c2cccc3P(=O)(c2ccccc2)c2ccccc2)cc1 | 28 µM | > 50 µM
39% | 41% | 0.27 µM | 37% | > 50 µM |  |  |  |  | Fc1ccc([C@@H]2C[C@H](c3ccccc3)c3cccc(P(=S)(c4ccccc4)c4ccccc4)c3N2)cc1 | > 50 µM | > 50 µM
92% | 96% | 0.25 µM | 92% | > 50 µM | 52% | 53% | 28% | 20% | Cc1ccc([C@H]2C[C@@H](c3ccc(F)cc3)Nc3c2cccc3P(c2ccccc2)c2ccccc2)cc1 | > 50 µM | > 50 µM
50% | 54% | 0.25 µM | 45% | 17.8 µM |  |  |  |  | O=P(c1ccccc1)(c1ccccc1)c1cccc2c1N[C@H](c1ccc(F)cc1)C[C@@H]2c1ccc(F)cc1 | 23.9 µM | > 50 µM
81% | 81% | 0.16 µM | 76% | > 50 µM | 0% | 0% | 0% | 0% | S=P(c1ccccc1)(c1ccccc1)c1cccc2c1N[C@H](c1ccccc1)C[C@@H]2c1ccccc1 | > 50 µM | > 50 µM
